The values that follow come from ChEMBL document CHEMBL1208663, “Synthesis of 2-substituted-N-[4-(1-methyl-4,5-diphenyl-1H-imidazole-2-yl)phenyl]acetamide derivatives and evaluation of their anticancer activity” (Eur J Med Chem, 2010).

Molecules are shown by their SMILES. Converted amounts (≈) assume the structure as drawn. The source made the active and inactive calls. The calls are words filed in the database; no cut-off is given here.

The test system of assay [1] is HT-29. The experiment in a line: Cytotoxicity against human HT-29 cells at 0.64 ug/ml after 24 hrs by MTT assay. It is filed as functional. The gist of the method:
(§1)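 HT-29 cells grown in McCoy's 5A with 10% FBS and penicillin/streptomycin at 37 °C, 5% CO2. Treated 24 h with 0.64, 1.6, 6.4, 16, 32 or 80 µg/mL (DMSO stock diluted in medium). MTT added, absorbance read at 540 nm. Viability taken relative to untreated control (100%); IC50 calculated. Four wells per concentration, three repeat experiments.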
In general terms: Tetrazolium assays rely on reduction of a dye to a coloured formazan, in cell work by metabolically active cells.

For assay [2], the system named is HT-29. In words: Cytotoxicity against human HT-29 cells at 1.6 ug/ml after 24 hrs by MTT assay. In kind it is functional. The gist of the method: as §1
Assay [3] has as its system HT-29. The experiment in a line: Cytotoxicity against human HT-29 cells at 6.4 ug/ml after 24 hrs by MTT assay. It is filed as functional. The gist of the method:
as §1

Assay [4] deals with HT-29. In words: Cytotoxicity against human HT-29 cells at 16 ug/ml after 24 hrs by MTT assay. It is filed as functional. The gist of the method: as §1
For assay [5], the system named is HT-29. The experiment in a line: Cytotoxicity against human HT-29 cells at 32 ug/ml after 24 hrs by MTT assay. In kind it is functional. Summed up: as §1
Assay [6] deals with HT-29. The experiment in a line: Cytotoxicity against human HT-29 cells at 80 ug/ml after 24 hrs by MTT assay. In kind it is functional. Summed up: as §1
In assay [7] the test system is HT-29. The experiment in a line: Cytotoxicity against human HT-29 cells after 24 hrs by MTT assay. It is filed as functional, cell-based. Particulars: HT-29, 24 h. Summed up: as §1
The subject of assay [8] is MCF7. In words: Cytotoxicity against human MCF7 cells at 0.64 ug/ml after 24 hrs by MTT assay. In kind it is functional. Summed up: (§2)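 MCF-7 cells grown in DMEM with 1 mM pyruvate, 10 µg/mL insulin, 10% FBS and penicillin/streptomycin at 37 °C, 5% CO2. Exposed 24 h to 0.64–80 µg/mL (DMSO stocks diluted in medium). MTT added, A540 measured. Percent viability relative to untreated cells; IC50 derived. Three experiments with four wells per concentration.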

For assay [9], the system named is MCF7. The experiment in a line: Cytotoxicity against human MCF7 cells at 1.6 ug/ml after 24 hrs by MTT assay. It is filed as functional. The gist of the method: as §2
Assay [10] concerns MCF7. The experiment in a line: Cytotoxicity against human MCF7 cells at 6.4 ug/ml after 24 hrs by MTT assay. In kind it is functional. Summed up:
as §2

In assay [11] the test system is MCF7. In words: Cytotoxicity against human MCF7 cells at 16 ug/ml after 24 hrs by MTT assay. It is filed as functional. The gist of the method:
as §2

Assay [12] concerns MCF7. The experiment in a line: Cytotoxicity against human MCF7 cells at 32 ug/ml after 24 hrs by MTT assay. It is filed as functional. The gist of the method: as §2
In assay [13] the test system is MCF7. In words: Cytotoxicity against human MCF7 cells at 80 ug/ml after 24 hrs by MTT assay. It is filed as functional. Summed up:
as §2

Assay [14] concerns MCF7. In words: Cytotoxicity against human MCF7 cells after 24 hrs by MTT assay. Particulars: MCF7, 24 h. It is filed as functional, cell-based. Summed up:
as §2

The subject of assay [15] is HT-29. The experiment in a line: Inhibition of DNA synthesis in human HT-29 cells by BrdU incorporation assay. In kind it is functional, cell-based. The note with it: TDE = time-dependent effect. The gist of the method: (§3)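 HT-29 cells (McCoy's 5A, 10% FBS) seeded at 1 × 10^3 cells/mL. Exposed to three concentrations for 24 h and 48 h at 37 °C, with DMSO solvent control. BrdU label for 2 h, then fixation and anti-BrdU-POD for 90 min. Substrate colour read at 492 nm with blank subtracted. Triplicate wells, three experiments.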
(In general: Uptake of a labelled nucleoside into DNA is a usual measure of proliferation.)

In assay [16] the test system is MCF7. In words: Inhibition of DNA synthesis in human MCF7 cells by BrdU incorporation assay. It is filed as functional, cell-based. The note with it: TDE = time-dependent effect. Summed up: (§4)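 MCF-7 cells (DMEM, pyruvate, insulin, 10% FBS) seeded at 1 × 10^3 cells/mL. Treated at three concentrations for 24 h or 48 h at 37 °C against DMSO control. Labelled with BrdU for 2 h, fixed, then anti-BrdU-POD for 90 min. Colorimetric substrate read at 492 nm after blank subtraction. Triplicate wells, repeated three times.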

Assay [17] concerns HT-29. In words: Inhibition of DNA synthesis in human HT-29 cells after 48 hrs by BrdU incorporation assay. It is filed as functional, cell-based. The gist of the method:
as §3

The test system of assay [18] is MCF7. The experiment in a line: Inhibition of DNA synthesis in human MCF7 cells after 48 hrs by BrdU incorporation assay. It is filed as functional, cell-based. The gist of the method:
as §4

For assay [19], the system named is HT-29. In words: Induction of apoptosis in human HT-29 cells assessed as DNA fragmentation after 24 hrs by gel electrophoresis.

Turning to `Cn1c(-c2ccc(NC(=O)CCl)cc2)nc(-c2ccccc2)c1-c1ccccc1`, the Activity in assay [1] turned out to be 7.2%; in assay [2], 14.4%; in assay [3] it was 15.1%; in [4] it was 23.7%; in assay [5], 53.2%; in assay [6], 76.1%. Besides, the Activity is 3.4% in assay [8]; 4.3% in assay [9]; 14.2% in [10]; 15.2% in [11]; 42.8% in assay [12]; 70% in [13]. In addition, the 50% inhibitory concentration (IC50) is 28.7 µg/mL (≈ 71.4 µM) in [7] and 42.6 µg/mL (≈ 106 µM) in assay [14].

`Cn1cnnc1SCC(=O)Nc1ccc(-c2nc(-c3ccccc3)c(-c3ccccc3)n2C)cc1`: the Activity in assay [1] is on record as 32%; in assay [2], 40.8%; in assay [3], 43.1%; in [4], 59.1%; in assay [5] it was 86.1%; in assay [6], 88%. In addition, the Activity in [8] turned out to be 33.1%; in assay [9], 42.8%; in assay [10] it was 59.2%; in assay [11], 61.2%; in assay [12], 89.2%; in assay [13], 89.3%. Moreover, the 50% inhibitory concentration (IC50) in assay [7] amounted to 10.7 µg/mL (≈ 22.3 µM); in assay [14], 3.2 µg/mL (≈ 6.66 µM). Moreover, the inhibition result was “tde” in assay [15], “tde” in assay [16], “Dose-dependent effect” in assay [17] and “Dose-dependent effect” in assay [18]. The result in assay [19] was Active.

Consider `CCN1CCN(CC(=O)Nc2ccc(-c3nc(-c4ccccc4)c(-c4ccccc4)n3C)cc2)CC1`, for which the Activity came to 7.4% in assay [1]; 13.9% in assay [2]; 17.2% in assay [3]; 28.4% in [4]; 38.8% in assay [5]; 51.2% in assay [6]. Also, the Activity in assay [8] was found to be 4.7%; in [9], 14.6%; in assay [10] it was 16.4%; in [11], 32.8%; in [12] it was 38.6%; in assay [13], 46.3%. Further, the IC50 is 75 µg/mL (≈ 156 µM) in assay [7] and over 80 µg/mL in [14].

For `Cn1ccnc1SCC(=O)Nc1ccc(-c2nc(-c3ccccc3)c(-c3ccccc3)n2C)cc1`, the Activity in assay [1] is given as 13.6%; in assay [2], 23.8%; in assay [3], 30.7%; in assay [4], 36.5%; in assay [5] it was 41.1%; in assay [6], 69.4%. In addition, the Activity in [8] was found to be 10.3%; in assay [9], 17.5%; in [10], 27.2%; in assay [11], 32.4%; in assay [12], 43.4%; in assay [13], 64%. Also, the IC50 in assay [7] turned out to be 47.5 µg/mL (≈ 99 µM); in assay [14] it was 46.5 µg/mL (≈ 97 µM).

For `Cn1c(-c2ccc(NC(=O)CN3CCN(c4ccccc4)CC3)cc2)nc(-c2ccccc2)c1-c1ccccc1`, the Activity was 17.3% in assay [1]; 26% in [2]; 46.5% in assay [3]; 55.4% in [4]; 60.5% in [5]; 63.7% in assay [6]. For the same compound, the Activity in [8] amounted to 12.1%; in assay [9], 21.3%; in [10], 37.7%; in assay [11], 59.6%; in assay [12] it was 63.6%; in [13] it was 72.5%. Besides, the IC50 in assay [7] is 8.6 µg/mL (≈ 16.3 µM); in [14], 10.7 µg/mL (≈ 20.3 µM).

Take `Cn1c(-c2ccc(NC(=O)CSC3=NCCS3)cc2)nc(-c2ccccc2)c1-c1ccccc1`: the Activity in assay [1] amounted to 16.8%; in [2], 30.4%; in assay [3], 31%; in [4], 43.3%; in assay [5] it was 59.4%; in assay [6], 75.2%. The Activity in assay [8] worked out at 10.3%; in assay [9], 16.2%; in assay [10] it was 18.6%; in [11], 41.8%; in assay [12] it was 52.5%; in [13], 70%. Besides, the results for the IC50 in assay [7] and in assay [14] were 21 µg/mL (≈ 43.3 µM) and 26.7 µg/mL (≈ 55.1 µM), respectively.

As to `CN(C)CCN1CCN(CC(=O)Nc2ccc(-c3nc(-c4ccccc4)c(-c4ccccc4)n3C)cc2)CC1`, the Activity was 3.1% in assay [1]; 8% in [2]; 12.2% in assay [3]; 28.2% in [4]; 29.8% in [5]; 45.4% in assay [6]. Moreover, the Activity was determined as 1.2% in assay [8]; 1.9% in [9]; 11.1% in assay [10]; 19.4% in assay [11]; 25.8% in [12]; 34.7% in assay [13]. The IC50 in assay [7] and in assay [14] was over 80 µg/mL in each case.

Turning to `Cn1c(-c2ccc(NC(=O)CSc3nc4ccccc4s3)cc2)nc(-c2ccccc2)c1-c1ccccc1`, the Activity was 9.8% in [1]; 15.3% in assay [2]; 36.8% in [3]; 47.2% in assay [4]; 66% in assay [5]; 82.7% in [6]. Also, the Activity in assay [8] worked out at 0.9%; in assay [9], 2.1%; in [10], 27%; in [11], 50.3%; in assay [12], 59%; in assay [13], 76.6%. The IC50 worked out at 18 µg/mL (≈ 33.8 µM) in assay [7] and 15.8 µg/mL (≈ 29.7 µM) in assay [14].

For the compound `Cn1c(-c2ccc(NC(=O)CN3CCN(Cc4ccccc4)CC3)cc2)nc(-c2ccccc2)c1-c1ccccc1`, the Activity in [1] was 15.5%; in assay [2] it was 26%; in assay [3], 26.8%; in assay [4], 37%; in assay [5] it was 40%; in assay [6], 54.5%. In addition, the Activity in [8] stood at 7.2%; in assay [9], 13.3%; in assay [10], 23.8%; in [11] it was 28.3%; in assay [12], 33.6%; in assay [13], 49.5%. In addition, the IC50 in assay [7] is 65.5 µg/mL (≈ 121 µM); in assay [14], over 80 µg/mL.

Regarding `Cn1c(-c2ccc(NC(=O)CN3CCN(Cc4ccc(Cl)cc4)CC3)cc2)nc(-c2ccccc2)c1-c1ccccc1`, the Activity in [1] is 11.3%; in [2], 16.4%; in assay [3], 41.5%; in [4], 52.9%; in assay [5], 55.6%; in [6], 60.7%. Further, the Activity was found to be 4.8% in assay [8]; 11.8% in [9]; 33.4% in assay [10]; 46.2% in [11]; 52.8% in assay [12]; 52.9% in assay [13]. Further, the figures for the IC50 in assay [7] and in [14] were 12 µg/mL (≈ 20.8 µM) and 21 µg/mL (≈ 36.4 µM), respectively.

In the case of `CN1CCN(CC(=O)Nc2ccc(-c3nc(-c4ccccc4)c(-c4ccccc4)n3C)cc2)CC1`, the Activity in [1] is 18.8%; in assay [2], 27.4%; in assay [3] it was 28.8%; in assay [4] it was 33.7%; in assay [5] it was 49.1%; in assay [6], 53.1%. For the same compound, the Activity in assay [8] is given as 1.1%; in assay [9] it was 2.9%; in assay [10] it was 28.6%; in assay [11], 30.1%; in assay [12], 46.2%; in [13], 50.3%. The half-maximal inhibitory concentration (IC50) in assay [7] came to 35.5 µg/mL (≈ 76.2 µM); in assay [14] it was 76.5 µg/mL (≈ 164 µM).

Usually IC50 stands for the concentration at which inhibition is half-maximal. A high value points to a need for much substance.
